Data taken from ChEMBL document CHEMBL1781959, “Synthesis and in vitro antitumor activity of substituted quinazoline and quinoxaline derivatives: search for anticancer agent” (Eur J Med Chem, 2011).

Tests used:
[1] = tested on: HL-60(TB); test: Growth inhibition of human HL-60(TB) cells after 48 hrs by SRB assay; type: functional; details: HL-60, 48 h
[2] = tested on: MOLT-4; test: Growth inhibition of human MOLT4 cells after 48 hrs by SRB assay; type: functional; details: MOLT-4, 48 h
How it was run: (§1)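 NCI 60-panel five-dose assay at 0.01, 0.1, 1, 10 and 100 μM. Cells in RPMI 1640 with 5% FBS and 2 mM L-glutamine, preincubated 24 h, with time-zero plates TCA-fixed. Drug exposure 48 h at 37 °C. Read by SRB staining at 515 nm. GI50 is the concentration where [(Ti−Tz)/(C−Tz)]×100 = 50, taken from log concentration versus % growth curves.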

[3] = tested on: NCI-H23; test: Growth inhibition of human NCI-H23 cells after 48 hrs by SRB assay; type: functional; details: NCI-H23, 48 h; how it was run: as §1
[4] = tested on: HT-29; test: Growth inhibition of human HT-29 cells after 48 hrs by SRB assay; type: functional; details: HT-29, 48 h; how it was run: as §1
[5] = tested on: SW-620; test: Growth inhibition of human SW620 cells after 48 hrs by SRB assay; type: functional; details: SW-620, 48 h
How it was run: (§2)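 NCI-60 panel cells grown in RPMI 1640 with 5% FBS and 2 mM L-glutamine, then seeded at 5000–40,000 cells/well by doubling time and preincubated for 24 h. Compound in DMSO was tested either at 10^-5 M alone or at 0.01–100 μM in five doses, for 48 h at 37 °C. Cells were fixed with cold TCA (10% final), stained with SRB, and read at 515 nm. GI50 was taken from % growth relative to time-zero and control wells.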

[6] = tested on: SK-MEL-28; test: Growth inhibition of human SK-MEL-28 cells after 48 hrs by SRB assay; type: functional; details: SK-MEL-28, 48 h; how it was run: as §2
[7] = tested on: UACC-257; test: Growth inhibition of human UACC257 cells after 48 hrs by SRB assay; type: functional; details: UACC-257, 48 h; how it was run: as §2
[8] = tested on: NCI/ADR-RES; test: Growth inhibition of human NCI/ADR-RES cells after 48 hrs by SRB assay; type: functional; how it was run: as §1
[9] = tested on: SK-OV-3; test: Growth inhibition of human SKOV3 cells after 48 hrs by SRB assay; type: functional; details: SK-OV-3, 48 h; how it was run: as §2
[10] = tested on: A498; test: Growth inhibition of human A498 cells after 48 hrs by SRB assay; type: functional; details: A498, 48 h; how it was run: as §1
[11] = tested on: RXF 393; test: Growth inhibition of human RXF393 cells after 48 hrs by SRB assay; type: functional; details: RXF 393, 48 h; how it was run: as §1
[12] = tested on: PC-3; test: Growth inhibition of human PC3 cells after 48 hrs by SRB assay; type: functional; details: PC-3, 48 h; how it was run: as §1
[13] = tested on: MCF7; test: Growth inhibition of human MCF7 cells after 48 hrs by SRB assay; type: functional; details: MCF7, 48 h; how it was run: as §1
[14] = tested on: BT-549; test: Growth inhibition of human BT549 cells after 48 hrs by SRB assay; type: functional; details: BT-549, 48 h; how it was run: as §1
[15] = tested on: MDA-MB-468; test: Growth inhibition of human MDA-MB-468 cells after 48 hrs by SRB assay; type: functional; details: MDA-MB-468, 48 h; how it was run: as §1
[16] = tested on: NCI-H226; test: Cytotoxicity against human NCI-H226 cells after 48 hrs by SRB assay; type: cell-based; details: nci-h226, 48 h
How it was run: (§3)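 NCI-60 five-dose screen in RPMI 1640 with 5% FBS and 2 mM L-glutamine; 5000–40,000 cells/well, 24 h pre-incubation. DMSO stocks diluted to 0.01, 0.1, 1, 10 and 100 μM final; 48 h at 37 °C, 5% CO2. Fixed with TCA (10% final adherent, 16% suspension), stained with 0.4% SRB, A515. GI50, TGI and LC50 taken from time-zero, control and test absorbances.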

[17] = tested on: EKVX; test: Cytotoxicity against human EKVX cells after 48 hrs by SRB assay; type: cell-based; how it was run: as §3
[18] = tested on: A549; test: Cytotoxicity against human A549 cells after 48 hrs by SRB assay; type: cell-based; details: a549, 48 h; how it was run: as §3
[19] = tested on: SR; test: Cytotoxicity against human SR cells after 48 hrs by SRB assay; type: cell-based
How it was run: (§4)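 NCI-60 five-dose screen. Cells grown in RPMI 1640 with 5% FBS and 2 mM L-glutamine and pre-incubated 24 h; a time-zero plate is TCA-fixed. Drug added at 0.01, 0.1, 1, 10 and 100 µM (DMSO stock) for 48 h at 37 °C, 5% CO2. Fixed with cold TCA (10% final for adherent, 16% for suspension cells), stained with 0.4% SRB, A515. GI50, TGI and LC50 taken from dose-response curves.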

[20] = tested on: MOLT-4; test: Cytotoxicity against human MOLT4 cells after 48 hrs by SRB assay; type: cell-based; details: molt-4, 48 h; how it was run: as §3
[21] = tested on: HL-60(TB); test: Cytotoxicity against human HL-60(TB) cells after 48 hrs by SRB assay; type: cell-based; how it was run: as §3
[22] = tested on: NCI-H460; test: Cytotoxicity against human NCI-H460 cells after 48 hrs by SRB assay; type: cell-based; details: nci-h460, 48 h; how it was run: as §3
[23] = tested on: NCI-H522; test: Cytotoxicity against human NCI-H522 cells after 48 hrs by SRB assay; type: cell-based; details: nci-h522, 48 h; how it was run: as §3
[24] = tested on: COLO 205; test: Cytotoxicity against human COLO205 cells after 48 hrs by SRB assay; type: cell-based; details: colo 205, 48 h; how it was run: as §3
[25] = tested on: HCT-116; test: Cytotoxicity against human HCT116 cells after 48 hrs by SRB assay; type: cell-based; details: hct-116, 48 h; how it was run: as §3
[26] = tested on: HCT-15; test: Cytotoxicity against human HCT15 cells after 48 hrs by SRB assay; type: cell-based; details: hct-15, 48 h; how it was run: as §3
[27] = tested on: SW-620; test: Cytotoxicity against human SW620 cells after 48 hrs by SRB assay; type: cell-based; details: sw-620, 48 h; how it was run: as §4
[28] = tested on: SF-268; test: Cytotoxicity against human SF268 cells after 48 hrs by SRB assay; type: cell-based; details: sf-268, 48 h; how it was run: as §3
[29] = tested on: SNB-75; test: Cytotoxicity against human SNB75 cells after 48 hrs by SRB assay; type: cell-based; details: snb-75, 48 h; how it was run: as §4
[30] = tested on: U-251; test: Cytotoxicity against human U251 cells after 48 hrs by SRB assay; type: cell-based; details: u-251, 48 h; how it was run: as §4
[31] = tested on: Malme-3M; test: Cytotoxicity against human MALME-3M cells after 48 hrs by SRB assay; type: cell-based; how it was run: as §3
[32] = tested on: SK-MEL-2; test: Cytotoxicity against human SK-MEL-2 cells after 48 hrs by SRB assay; type: cell-based; details: sk-mel-2, 48 h; how it was run: as §3
[33] = tested on: IGROV-1; test: Cytotoxicity against human IGROV1 cells after 48 hrs by SRB assay; type: cell-based; details: igrov-1, 48 h; how it was run: as §3
[34] = tested on: OVCAR-3; test: Cytotoxicity against human OVCAR3 cells after 48 hrs by SRB assay; type: cell-based; details: ovcar-3, 48 h; how it was run: as §3
[35] = tested on: ACHN; test: Cytotoxicity against human ACHN cells after 48 hrs by SRB assay; type: cell-based; how it was run: as §3
[36] = tested on: BT-549; test: Cytotoxicity against human BT549 cells after 48 hrs by SRB assay; type: cell-based; details: bt-549, 48 h; how it was run: as §3

O=c1c2ccccc2nc(-c2ccco2)n1/N=C/c1ccccc1Cl
GI50 [1]: 23.8 µM
TGI [1]: > 100 µM
GI50 [2]: > 100 µM
TGI [2]: > 100 µM
GI50 [3]: 7.87 µM
TGI [3]: > 100 µM
GI50 [4]: 3.42 µM
TGI [4]: > 100 µM
GI50 [5]: 4.68 µM
TGI [5]: 12.7 µM
GI50 [6]: 4.45 µM
TGI [6]: 18.6 µM
GI50 [7]: 8.34 µM
TGI [7]: > 100 µM
GI50 [8]: 2.45 µM
TGI [8]: 8.78 µM
GI50 [9]: 3.68 µM
TGI [9]: 14.8 µM
GI50 [10]: 5.76 µM
TGI [10]: 16.7 µM
GI50 [11]: 11.6 µM
TGI [11]: 42.6 µM
GI50 [12]: 8.23 µM
TGI [12]: > 100 µM
GI50 [13]: 5.29 µM
TGI [13]: > 100 µM
GI50 [14]: 2.92 µM
TGI [14]: 6.8 µM
GI50 [15]: 9.96 µM
TGI [15]: > 100 µM
LC50 [16]: > 100 µM
LC50 [17]: > 100 µM
LC50 [18]: > 100 µM
LC50 [19]: > 100 µM
LC50 [20]: > 100 µM
LC50 [21]: > 100 µM
LC50 [22]: > 100 µM
LC50 [23]: 82.9 µM
LC50 [24]: > 100 µM
LC50 [25]: > 100 µM
LC50 [26]: > 100 µM
LC50 [27]: > 100 µM
LC50 [28]: > 100 µM
LC50 [29]: > 100 µM
LC50 [30]: > 100 µM
LC50 [31]: > 100 µM
LC50 [32]: > 100 µM
LC50 [33]: > 100 µM
LC50 [34]: > 100 µM
LC50 [35]: > 100 µM
LC50 [36]: 72.4 µM
